How the values were obtained:
[1] = target: T1, Dual specificity tyrosine-phosphorylation-regulated kinase 2 (Homo sapiens) (UniProt Q92630); assay: Inhibition of DYRK2 assessed as residual activity at 10 uM by Cherenkov counting relative to control in presence of 50 uM ATP
T1 sequence (whole entry): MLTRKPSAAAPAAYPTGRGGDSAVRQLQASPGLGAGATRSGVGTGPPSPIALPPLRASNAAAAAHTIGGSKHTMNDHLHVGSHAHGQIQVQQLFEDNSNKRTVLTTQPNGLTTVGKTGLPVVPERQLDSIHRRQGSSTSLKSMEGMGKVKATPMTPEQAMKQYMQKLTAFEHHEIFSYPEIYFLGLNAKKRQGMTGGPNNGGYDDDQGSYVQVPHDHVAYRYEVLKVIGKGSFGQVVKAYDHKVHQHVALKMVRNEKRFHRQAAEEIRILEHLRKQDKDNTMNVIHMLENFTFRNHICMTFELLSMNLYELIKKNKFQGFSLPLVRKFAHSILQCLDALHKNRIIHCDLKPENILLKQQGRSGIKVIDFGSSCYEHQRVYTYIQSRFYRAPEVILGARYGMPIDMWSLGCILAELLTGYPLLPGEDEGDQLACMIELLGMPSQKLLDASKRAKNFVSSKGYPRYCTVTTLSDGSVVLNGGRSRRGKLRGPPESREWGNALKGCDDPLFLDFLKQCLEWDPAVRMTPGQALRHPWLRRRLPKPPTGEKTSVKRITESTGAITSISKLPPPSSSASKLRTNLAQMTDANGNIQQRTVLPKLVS
Method in brief: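 Single-point profiling at 10 µM in a panel of 78 protein kinases. Kinase activity is expressed as a percentage relative to control assays without compound.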

[2] = target: Tyrosine-protein kinase SYK (Homo sapiens) (UniProt P43405); assay: Inhibition of SYK assessed as residual activity at 10 uM by Cherenkov counting relative to control in presence of 20 uM ATP
Method in brief: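 Single-concentration profiling at 10 μM in a 78-kinase panel. Kinase activity is expressed as a percentage of control assays run without compound.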

[3] = target: MAP kinase-interacting serine/threonine-protein kinase 2 (Homo sapiens) (UniProt Q9HBH9); assay: Inhibition of MNK2 assessed as residual activity at 0.1 uM by Cherenkov counting relative to control in presence of 50 uM ATP
MAP kinase-interacting serine/threonine-protein kinase 2 (Homo sapiens), sequence (Q9HBH9 whole entry, looked up): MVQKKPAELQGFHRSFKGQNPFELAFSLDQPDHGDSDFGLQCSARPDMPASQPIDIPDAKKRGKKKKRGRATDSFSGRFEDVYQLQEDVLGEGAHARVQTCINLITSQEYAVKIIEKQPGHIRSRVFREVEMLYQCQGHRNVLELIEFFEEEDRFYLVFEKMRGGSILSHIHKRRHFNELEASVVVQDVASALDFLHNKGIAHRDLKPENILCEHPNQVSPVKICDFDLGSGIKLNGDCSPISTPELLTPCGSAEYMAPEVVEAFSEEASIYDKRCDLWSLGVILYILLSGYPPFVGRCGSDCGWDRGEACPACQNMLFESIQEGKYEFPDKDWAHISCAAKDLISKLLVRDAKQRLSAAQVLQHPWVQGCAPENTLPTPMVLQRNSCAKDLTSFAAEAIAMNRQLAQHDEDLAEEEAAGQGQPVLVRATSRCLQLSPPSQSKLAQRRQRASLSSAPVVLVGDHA
Method in brief: (§1)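 Single-concentration selectivity screen at 0.1 μM against a panel of 76 protein kinases. Each kinase was run at an ATP level approximating its Km for ATP. Output is mean residual activity as % of the control assay without compound, n = 3 ± SD.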

[4] = target: T2, Protein kinase C zeta type (Homo sapiens) (UniProt Q05513); assay: Inhibition of PKCzeta assessed as residual activity at 0.1 uM by Cherenkov counting relative to control in presence of 5 uM ATP
T2 sequence (whole entry): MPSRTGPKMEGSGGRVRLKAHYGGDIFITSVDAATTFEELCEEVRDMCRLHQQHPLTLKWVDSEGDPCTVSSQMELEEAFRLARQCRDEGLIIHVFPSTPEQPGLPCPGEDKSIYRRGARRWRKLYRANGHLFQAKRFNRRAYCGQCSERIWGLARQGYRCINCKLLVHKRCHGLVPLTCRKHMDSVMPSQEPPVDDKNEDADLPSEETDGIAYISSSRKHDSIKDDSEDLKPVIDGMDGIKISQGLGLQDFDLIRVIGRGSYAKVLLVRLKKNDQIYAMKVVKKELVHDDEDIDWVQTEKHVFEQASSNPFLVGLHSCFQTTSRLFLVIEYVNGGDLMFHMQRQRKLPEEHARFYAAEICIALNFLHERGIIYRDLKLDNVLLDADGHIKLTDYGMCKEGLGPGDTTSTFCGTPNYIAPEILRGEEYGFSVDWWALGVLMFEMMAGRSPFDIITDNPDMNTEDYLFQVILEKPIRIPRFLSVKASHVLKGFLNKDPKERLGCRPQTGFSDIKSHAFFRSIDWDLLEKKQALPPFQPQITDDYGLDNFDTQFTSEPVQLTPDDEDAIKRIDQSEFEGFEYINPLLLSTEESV
Method in brief: (§2)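 Single-concentration screen at 0.1 μM in a 76-kinase panel. ATP for each kinase was set near its Km for ATP. Residual activity is given as a percentage of control assays without compound, mean of n = 3 ± SD.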

[5] = target: T3, Serine/threonine-protein kinase Sgk1 (Homo sapiens) (UniProt O00141); assay: Inhibition of SGK1 assessed as residual activity at 0.1 uM by Cherenkov counting relative to control in presence of 20 uM ATP; method in brief: as §2
T3 sequence (whole entry): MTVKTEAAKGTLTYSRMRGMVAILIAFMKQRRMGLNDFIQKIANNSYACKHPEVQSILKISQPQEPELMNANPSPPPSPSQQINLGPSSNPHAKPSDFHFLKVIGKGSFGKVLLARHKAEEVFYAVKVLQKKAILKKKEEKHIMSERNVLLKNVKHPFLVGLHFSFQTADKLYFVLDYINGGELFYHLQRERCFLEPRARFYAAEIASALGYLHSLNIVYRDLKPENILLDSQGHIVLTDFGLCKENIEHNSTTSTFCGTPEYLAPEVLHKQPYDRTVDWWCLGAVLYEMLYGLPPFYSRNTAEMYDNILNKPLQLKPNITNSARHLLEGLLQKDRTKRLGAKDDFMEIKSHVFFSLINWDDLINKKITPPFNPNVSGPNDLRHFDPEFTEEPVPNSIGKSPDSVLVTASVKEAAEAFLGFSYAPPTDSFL

[6] = target: Mitogen-activated protein kinase 14 (Homo sapiens, UniProt Q16539); assay: Inhibition of p38alpha assessed as residual activity at 0.1 uM by Cherenkov counting relative to control; method in brief: as §2
Mitogen-activated protein kinase 14, sequence (Q16539 whole entry): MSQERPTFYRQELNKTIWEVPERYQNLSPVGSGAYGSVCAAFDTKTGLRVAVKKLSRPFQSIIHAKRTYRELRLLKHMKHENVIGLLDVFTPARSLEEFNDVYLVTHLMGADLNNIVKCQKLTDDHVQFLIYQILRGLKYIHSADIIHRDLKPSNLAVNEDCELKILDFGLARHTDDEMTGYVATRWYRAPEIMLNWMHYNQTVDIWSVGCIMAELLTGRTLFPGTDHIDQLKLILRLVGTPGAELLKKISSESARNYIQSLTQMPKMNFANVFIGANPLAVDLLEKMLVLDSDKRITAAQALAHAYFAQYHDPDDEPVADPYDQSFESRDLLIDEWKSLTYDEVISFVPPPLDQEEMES

[7] = target: Ribosomal protein S6 kinase alpha-5 (Homo sapiens) (UniProt O75582); assay: Inhibition of MSK1 assessed as residual activity at 0.1 uM by Cherenkov counting relative to control in presence of 20 uM ATP; method in brief: as §1
Ribosomal protein S6 kinase alpha-5 (Homo sapiens), sequence (O75582 whole entry, looked up): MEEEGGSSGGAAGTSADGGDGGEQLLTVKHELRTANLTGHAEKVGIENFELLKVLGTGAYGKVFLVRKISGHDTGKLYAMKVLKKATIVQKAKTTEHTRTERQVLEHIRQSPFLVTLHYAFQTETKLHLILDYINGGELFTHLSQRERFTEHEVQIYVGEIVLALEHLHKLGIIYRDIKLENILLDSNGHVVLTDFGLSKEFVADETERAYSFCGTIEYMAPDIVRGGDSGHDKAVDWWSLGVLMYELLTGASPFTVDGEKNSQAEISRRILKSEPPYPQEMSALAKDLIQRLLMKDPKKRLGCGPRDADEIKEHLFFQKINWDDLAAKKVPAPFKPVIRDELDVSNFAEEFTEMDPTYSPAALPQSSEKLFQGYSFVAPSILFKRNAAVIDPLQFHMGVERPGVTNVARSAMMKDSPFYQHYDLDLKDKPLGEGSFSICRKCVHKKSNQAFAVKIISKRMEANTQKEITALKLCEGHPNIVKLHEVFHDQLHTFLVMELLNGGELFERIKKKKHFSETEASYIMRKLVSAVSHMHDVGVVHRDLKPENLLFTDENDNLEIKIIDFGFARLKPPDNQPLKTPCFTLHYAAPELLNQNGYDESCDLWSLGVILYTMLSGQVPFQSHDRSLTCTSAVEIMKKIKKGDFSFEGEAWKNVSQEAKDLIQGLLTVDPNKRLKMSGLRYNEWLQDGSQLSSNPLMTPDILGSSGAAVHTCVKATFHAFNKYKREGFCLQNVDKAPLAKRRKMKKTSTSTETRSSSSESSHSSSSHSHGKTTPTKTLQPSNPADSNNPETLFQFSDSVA

[8] = target: Mitogen-activated protein kinase 12 (Homo sapiens) (UniProt P53778); assay: Inhibition of p38-gamma assessed as residual activity at 0.1 uM by Cherenkov counting relative to control; method in brief: as §2
Mitogen-activated protein kinase 12 (Homo sapiens), sequence (P53778 whole entry): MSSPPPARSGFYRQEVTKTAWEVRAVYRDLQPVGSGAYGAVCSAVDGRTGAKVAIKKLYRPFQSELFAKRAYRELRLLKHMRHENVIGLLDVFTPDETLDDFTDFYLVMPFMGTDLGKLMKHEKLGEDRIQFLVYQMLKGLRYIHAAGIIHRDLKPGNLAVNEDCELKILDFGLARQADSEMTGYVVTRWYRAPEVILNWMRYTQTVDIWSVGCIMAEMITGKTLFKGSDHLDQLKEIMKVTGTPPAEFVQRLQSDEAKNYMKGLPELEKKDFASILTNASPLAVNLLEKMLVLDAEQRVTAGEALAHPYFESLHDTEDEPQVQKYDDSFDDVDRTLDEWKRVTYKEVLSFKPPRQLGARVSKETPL

| Activity [1] [%] | Activity [2] [%] | Activity [3] [%] | Activity [4] [%] | Activity [5] [%] | Activity [6] [%] | Activity [7] [%] | Activity [8] [%] | Structure (SMILES) |
| --- | --- | --- | --- | --- | --- | --- | --- | --- |
| 104 | 114 |  |  |  |  |  |  | CC(C)c1noc(-c2ccc(F)cc2)c1-c1ccncc1 |
| 101 | 131 |  |  |  |  |  |  | CC(C)c1onc(-c2ccc(F)cc2)c1-c1ccncc1 |
|  |  | 88 | 83 | 87 | 5 | 97 | 97 | COc1ccc(/C=C/C(=O)Nc2cc(-c3[nH]c([S+](C)[O-])nc3-c3ccc(F)cc3)ccn2)c(OC)c1 (stereo unspecified) |
|  |  | 85 | 79 | 87 | 3 | 84 | 84 | COc1ccc(/C=C/C(=O)Nc2cc(-c3[nH]c(SC)nc3-c3ccc(F)cc3)ccn2)c(OC)c1 |

Reference: ChEMBL document CHEMBL1155278, “3,4-Diaryl-isoxazoles and -imidazoles as potent dual inhibitors of p38alpha mitogen activated protein kinase and casein kinase 1delta” (J Med Chem, 2009)
